# Columns and labels:
# [1] = system: Rattus norvegicus; test: Antihypertensive activity in Norwegian albino rat assessed as inhibition of DOCA salt-induced diastolic blood pressure at 10 mg/kg, po after 30 mins by invasive carotid artery cannulation method; assay type: functional; conditions: 0.5 h
# Summary of the method: (§1)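 Male rats (200–250 g), uninephrectomized and given DOCA s.c. (30–50 mg/kg/week) with 1% NaCl drinking water. Anesthetized with pentobarbital (35 mg/kg i.p.); left carotid artery cannulated and exteriorized. After recovery and a baseline reading, compound given orally by feeding needle. Diastolic pressure recorded via transducer at 15, 30, 60, 120 and 180 min. Mean ± S.E.M.; repeated-measures ANOVA.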
# [2] = system: Rattus norvegicus; test: Antiinflammatory activity in Norwegian albino rat assessed as inhibition of carrageenan-induced paw edema at 100 mg/kg, po after administered 60 mins prior to carrageenan-challenge measured after 5 hrs; assay type: functional
# Summary of the method: (§2)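 Compound given orally as 100 mg/kg suspension in 0.5% CMC. 60 min later, carrageenan injected sub-plantar into the left hind paw. Paw volume measured within 30 s of injection, then at 1–5 h. % inhibition = [1−(Dt/Dc)]×100, where Dt and Dc are mean relative paw-volume changes in test and control. ANOVA.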
# [3] = system: Rattus norvegicus; test: Antihypertensive activity in Norwegian albino rat assessed as inhibition of DOCA salt-induced systolic blood pressure at 10 mg/kg, po after 300 mins by non-invasive tail-cuff method; assay type: functional; conditions: Artery, 5 h
# Summary of the method: (§3)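 Male rats (200–250 g), uninephrectomized under pentobarbital (50 mg/kg i.p.); one week later DOCA s.c. 30–50 mg/kg/week, with 1% w/v NaCl in drinking water. Groups of six, trained in restrainer, tail warmed at 33–34 °C. Compound in 0.5% CMC, 10 mg/kg orally. Systolic pressure read by tail-cuff before dosing and from 1 h after; three readings averaged. ANOVA.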
# [4] = system: Rattus norvegicus; test: Antihypertensive activity in Norwegian albino rat assessed as inhibition of DOCA salt-induced systolic blood pressure at 10 mg/kg, po after 180 mins by non-invasive tail-cuff method; assay type: functional; conditions: Artery, 3 h; summary of the method: as §3
# [5] = system: Rattus norvegicus; test: Antiinflammatory activity in Norwegian albino rat assessed as inhibition of carrageenan-induced paw edema at 100 mg/kg, po after administered 60 mins prior to carrageenan-challenge measured after 1 hr; assay type: functional; summary of the method: as §2
# [6] = system: Rattus norvegicus; test: Antihypertensive activity in Norwegian albino rat assessed as inhibition of DOCA salt-induced systolic blood pressure at 10 mg/kg, po after 15 mins by non-invasive tail-cuff method; assay type: functional; conditions: Artery, 0.25 h
# [7] = system: Rattus norvegicus; test: Gastrointestinal toxicity in albino rat assessed as ulcerogenic index at 50 mg/kg, po; assay type: organism-based; set-up: dose 50 mg/kg, route oral; conditions: in vivo
# Summary of the method: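 Albino rats (150–200 g), six per group, food but not water withheld 24 h. Compound given p.o. at 50 mg/kg; controls received 1% methyl cellulose. Rats fed 17 h, then killed; stomach opened along greater curvature and examined under 4× magnifier. Lesions scored as large (>2 mm), small (1–2 mm) or punctiform (<1 mm). Severity index = treated mean score minus control mean score.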
# [8] = system: Rattus norvegicus; test: Antihypertensive activity in Norwegian albino rat assessed as inhibition of DOCA salt-induced systolic blood pressure at 10 mg/kg, po after 240 mins by non-invasive tail-cuff method; assay type: functional; conditions: Artery, 4 h; summary of the method: as §3
# [9] = system: Rattus norvegicus; test: Antihypertensive activity in Norwegian albino rat assessed as inhibition of DOCA salt-induced systolic blood pressure at 10 mg/kg, po after 360 mins by non-invasive tail-cuff method; assay type: functional; conditions: Artery, 6 h; summary of the method: as §3
# [10] = system: Rattus norvegicus; test: Antihypertensive activity in Norwegian albino rat assessed as inhibition of DOCA salt-induced diastolic blood pressure at 10 mg/kg, po after 60 mins by invasive carotid artery cannulation method; assay type: functional; conditions: 1 h; summary of the method: as §1
# [11] = system: Rattus norvegicus; test: Antihypertensive activity in Norwegian albino rat assessed as inhibition of DOCA salt-induced diastolic blood pressure at 10 mg/kg, po after 180 mins by invasive carotid artery cannulation method; assay type: functional; conditions: 3 h; summary of the method: as §1
# [12] = system: Rattus norvegicus; test: Antihypertensive activity in Norwegian albino rat assessed as inhibition of DOCA salt-induced diastolic blood pressure at 10 mg/kg, po after 240 mins by invasive carotid artery cannulation method; assay type: functional; conditions: 4 h
# [13] = system: Rattus norvegicus; test: Antihypertensive activity in Norwegian albino rat assessed as inhibition of DOCA salt-induced systolic blood pressure at 10 mg/kg, po after 60 mins by non-invasive tail-cuff method; assay type: functional; conditions: Artery, 1 h; summary of the method: as §3
# [14] = system: Rattus norvegicus; test: Antihypertensive activity in Norwegian albino rat assessed as inhibition of DOCA salt-induced systolic blood pressure at 10 mg/kg, po after 480 mins by non-invasive tail-cuff method; assay type: functional; conditions: Artery, 8 h; summary of the method: as §3
# [15] = system: Mus musculus; test: Analgesic activity against acetic acid-induced writhing in Swiss albino mouse assessed as protection at 20 mg/kg, po; assay type: functional
# Summary of the method: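 Swiss albino mice (25–30 g), six per group, habituated 30 min individually in the test cage. Compound in 1% CMC given p.o. at 20 mg/kg. 1 h later, acetic acid injected i.p.; writhes (arching of back, body elongation, hind-limb extension) counted 5–15 min after injection. % inhibition = (n−n′)/n×100, where n and n′ are mean writhes in control and test.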
# [16] = system: Rattus norvegicus; test: Antihypertensive activity in Norwegian albino rat assessed as inhibition of DOCA salt-induced diastolic blood pressure at 10 mg/kg, po after 15 mins by invasive carotid artery cannulation method; assay type: functional; conditions: 0.25 h; summary of the method: as §1
# [17] = system: Rattus norvegicus; test: Antihypertensive activity in Norwegian albino rat assessed as inhibition of DOCA salt-induced systolic blood pressure at 10 mg/kg, po after 120 mins by non-invasive tail-cuff method; assay type: functional; conditions: Artery, 2 h; summary of the method: as §3
# [18] = system: Rattus norvegicus; test: Antiinflammatory activity in Norwegian albino rat assessed as inhibition of carrageenan-induced paw edema at 100 mg/kg, po after administered 60 mins prior to carrageenan-challenge measured after 3 hrs; assay type: functional; summary of the method: as §2
# [19] = system: Rattus norvegicus; test: Antihypertensive activity in Norwegian albino rat assessed as inhibition of DOCA salt-induced systolic blood pressure at 10 mg/kg, po after 30 mins by non-invasive tail-cuff method; assay type: functional; conditions: Artery, 0.5 h
# [20] = system: Rattus norvegicus; test: Antihypertensive activity in Norwegian albino rat assessed as inhibition of DOCA salt-induced systolic blood pressure at 10 mg/kg, po after 420 mins by non-invasive tail-cuff method; assay type: functional; conditions: Artery, 7 h; summary of the method: as §3
# [21] = system: Rattus norvegicus; test: Antihypertensive activity in Norwegian albino rat assessed as inhibition of DOCA salt-induced diastolic blood pressure at 10 mg/kg, po after 120 mins by invasive carotid artery cannulation method; assay type: functional; conditions: 2 h; summary of the method: as §1
Compound,inhibition in vivo at 10 mg/kg [1] [%],inhibition in vivo at 100 mg/kg [2] [%],inhibition in vivo at 10 mg/kg [3] [%],inhibition in vivo at 10 mg/kg [4] [%],inhibition in vivo at 100 mg/kg [5] [%],inhibition in vivo at 10 mg/kg [6] [%],UI [7],inhibition in vivo at 10 mg/kg [8] [%],inhibition in vivo at 10 mg/kg [9] [%],inhibition in vivo at 10 mg/kg [10] [%],inhibition in vivo at 10 mg/kg [11] [%],inhibition in vivo at 10 mg/kg [12] [%],inhibition in vivo at 10 mg/kg [13] [%],inhibition in vivo at 10 mg/kg [14] [%],Activity [15] [%],inhibition in vivo at 10 mg/kg [16] [%],inhibition in vivo at 10 mg/kg [17] [%],inhibition in vivo at 100 mg/kg [18] [%],inhibition in vivo at 10 mg/kg [19] [%],inhibition in vivo at 10 mg/kg [20] [%],further results
CCOC(=O)C1=C(C)NC(OC)N(CC(=O)c2ccc(Cl)cc2)C1c1ccc(O)cc1 (stereo unspecified),10.3,42,39.6,28.4,36.6,1,0.45,36.7,42,22.5,38.3,47.8,15.1,45.5,45.66,1.43,23.1,38.8,6.36,44,inhibition in vivo at 10 mg/kg [21]: 30.1%
CCOC(=O)C1=C(C)NC(OC)N(CC(=O)c2ccc(OC)cc2)C1c1ccc(OC)cc1 (stereo unspecified),12.1,47.2,40.1,27.8,37.7,1.57,0.2,36,41.9,23.5,39.4,48.8,15.1,48.6,51.33,3.33,21.6,39.8,6.58,46.5,inhibition in vivo at 10 mg/kg [21]: 31.1%
CCOC(=O)C1=C(C)NC(OC)N(CC(=O)c2ccc(OC)cc2)C1c1ccc(C)cc1 (stereo unspecified),11.5,42,39.6,28.1,38.8,1.82,0.56,36.9,42,22.5,37.6,47.9,14.7,46.3,43.33,3.12,24,39.8,11.1,44,inhibition in vivo at 10 mg/kg [21]: 30%
CCOC(=O)C1=C(C)NC(OC)N(CC(=O)c2ccc(Cl)cc2)C1c1ccc(OC)cc1 (stereo unspecified),10.1,42,41.4,28,37.8,1.57,0.45,36,42.9,23.5,37.9,47.7,18.2,51.9,49.56,1.79,23.8,39.5,6.58,49.4,inhibition in vivo at 10 mg/kg [21]: 30.1%
CCOC(=O)C1=C(C)NC(OC)N(CC(=O)c2ccc(Cl)cc2)C1c1ccc(C)cc1 (stereo unspecified),10.5,47.3,39.5,28,37.1,1.61,0.76,36.8,42,22.5,37.8,47.8,13.8,45.7,53.17,2.35,24,38.8,11.1,44,inhibition in vivo at 10 mg/kg [21]: 30.4%
CCOC(=O)C1=C(C)NC(OC)N(CC(=O)c2ccccc2)C1c1ccc(OC)cc1 (stereo unspecified),10.6,52.6,41.4,28,38.8,1.57,0.75,36,42.9,22.9,37.9,48.2,13.7,45.9,59.76,2.3,20.4,40.5,6.58,45,inhibition in vivo at 10 mg/kg [21]: 30.9%

# From ChEMBL document CHEMBL1153580, “Synthesis and pharmacological investigation of 3-(substituted 1-phenylethanone)-4-(substituted phenyl)-1, 2, 3, 4-tetrahydropyrimidine-5-carboxylates” (Eur J Med Chem, 2009)
